ChEMBL document CHEMBL1136739, “Modes of methyleneoxy bridging and their effect on tetrahydronaphthalene lignan cytotoxicity” (2003)

Assays:
[1] = tested on: Panel (Carcinoma cell lines); test: Mean graph midpoint for growth inhibition of all human cancer cell lines.; assay type: functional
How it was run: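 Mean graph midpoint: the average GI50 (molar) over all human cancer cell lines successfully tested in the 60 cell line panel, expressed as log GI50.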

SR = test: Cytotoxicity against leukemia SR cell line; assay type: functional; conditions: Homo sapiens
How it was run: (§1)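 Tested in the 60 human cancer cell line panel, after a preliminary one-dose screen in three cell lines. The value is the molar concentration giving 50% growth inhibition (GI50), reported as log GI50 for each cell line.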

HCT-116 = test: Cytotoxicity against colon HCT116 cell line; assay type: functional; conditions: Homo sapiens; how it was run: as §1
MDA-MB-435 (human) = test: Cytotoxicity against breast MDA-MB-435 cell line
HOP-62 = test: Cytotoxicity against lung HOP-62 cell line; assay type: functional; conditions: Homo sapiens; how it was run: as §1
OVCAR-3 = test: Cytotoxicity against ovarian OVCAR-3 cell line; assay type: functional; conditions: Homo sapiens; how it was run: as §1
OVCAR-4 = test: Cytotoxicity against […] OVCAR-4 cell line; assay type: functional; conditions: Homo sapiens; how it was run: as §1
UACC-62 = test: Cytotoxicity against melanoma UACC-62 cell line; assay type: functional; conditions: Homo sapiens; how it was run: as §1
SN12C = test: Cytotoxicity against renal SN12C cell line; assay type: functional; conditions: Homo sapiens; how it was run: as §1
NCI-H322M = test: Cytotoxicity against lung […] cell line; assay type: functional; conditions: Homo sapiens; how it was run: as §1
SNB-75 = test: Cytotoxicity against prostate CNS SNB-75 cell line; assay type: functional; conditions: Homo sapiens; how it was run: as §1
DU-145 = test: Cytotoxicity against prostate DU-145 cell line; assay type: functional; conditions: Homo sapiens; how it was run: as §1
SF-539 = test: Cytotoxicity against CNS SF-539 cell line; assay type: functional; conditions: Homo sapiens; how it was run: as §1
[2] = in the assay text read “CNS” for “prostate CNS”

| SMILES | GI50 [1] [µM] | GI50 (SR) [µM] | GI50 (HCT-116) [µM] | GI50 (MDA-MB-435 (human)) [µM] | GI50 (HOP-62) [µM] | GI50 (OVCAR-3) [µM] | GI50 (OVCAR-4) [µM] | GI50 (UACC-62) [µM] | GI50 (SN12C) [µM] | GI50 (NCI-H322M) [µM] | GI50 (SNB-75; [2]) [µM] | GI50 (DU-145) [µM] | GI50 (SF-539) [µM] | GI50 (SNB-75) [µM] |
| --- | --- | --- | --- | --- | --- | --- | --- | --- | --- | --- | --- | --- | --- | --- |
| COc1cc2c(cc1OC)[C@@H]1OC[C@H]([C@@H]2c2cc(OC)c(OC)c(OC)c2)[C@@H]1CO | > 100 | – | – | – | – | – | – | – | – | – | – | – | – | – |
| COc1cc2c(cc1OC)[C@H]1c3cc(OC)c(OC)c(OC)c3OC[C@H]1[C@H](CO)C2 | 20 | 18.2 | 22.4 | 18.2 | 60.3 | 15.1 | 1.95 | 20 | 25.1 | 8.71 | 3.63 | 22.9 | 24.5 | – |
| COc1cc([C@]23OC[C@H](Cc4cc5c(cc42)OCO5)[C@@H]3CO)cc(OC)c1OC | 4.07 | 0.589 | 2.88 | 0.295 | 4.37 | 1.45 | 23.4 | 4.27 | – | 6.17 | 2.69 | 2.63 | 2.51 | – |
| COc1cc2c(c(OC)c1OC)OC[C@H]1[C@H](COC(C)=O)Cc3cc4c(cc3[C@@H]21)OCO4 | 40.7 | 21.9 | 61.7 | 39.8 | 67.6 | 56.2 | 47.9 | 31.6 | 40.7 | – | – | 70.8 | 57.5 | – |
| COc1ccc(C23OCC24C2COC(c5cc(OC)c(OC)cc53)C24)cc1OC (stereo unspecified) | > 100 | – | > 100 | > 100 | > 100 | > 100 | – | > 100 | – | – | – | > 100 | > 100 | – |
| COc1cc([C@]23OC[C@H](Cc4cc5c(cc42)OCO5)[C@@H]3C)cc(OC)c1OC | 0.851 | 0.148 | 0.437 | – | 0.794 | 0.186 | 0.38 | 0.407 | 5.37 | 2.14 | – | 0.479 | – | 0.38 |
| COc1cc2c(cc1OC)C1(c3cc(OC)c(OC)c(OC)c3)OCC13C1COC2C13 (stereo unspecified) | 41.7 | – | 28.2 | 19.5 | 70.8 | 30.2 | – | 69.2 | 34.7 | – | – | 29.5 | 31.6 | – |
| COc1cc2c(cc1OC)[C@]1(c3cc(OC)c(OC)c(OC)c3)OC[C@H](C2)[C@@H]1CO | 47.9 | 44.7 | 30.2 | 6.76 | 47.9 | 24 | 77.6 | 63.1 | 58.9 | 43.7 | – | 30.2 | 17.8 | – |
| COc1cc(C23OCC24C2COC(c5cc6c(cc53)OCO6)C24)cc(OC)c1OC (stereo unspecified) | 0.0182 | – | < 0.01 | < 0.01 | < 0.01 | < 0.01 | – | < 0.01 | – | – | – | < 0.01 | < 0.01 | – |
| COc1ccc([C@]23OC[C@H](Cc4cc(OC)c(OC)cc42)[C@@H]3C)cc1OC | 3.8 | – | 2.75 | – | 2.4 | 2.4 | – | 6.92 | 12 | – | – | 3.89 | 1.95 | – |
| COc1cc([C@@H]2c3cc4c(cc3[C@H]3OC[C@@H]2[C@@H]3CO)OCO4)cc(OC)c1OC | 32.4 | – | 30.2 | 6.76 | 47.9 | 24 | – | 18.2 | 58.9 | – | – | 30.2 | 17.8 | – |
| COc1cc2c(c(OC)c1OC)OC[C@H]1[C@H](CO)Cc3cc4c(cc3[C@@H]21)OCO4 | 30.9 | 5.13 | 30.2 | 19.1 | 52.5 | 25.1 | 39.8 | 25.7 | 44.7 | 47.9 | 42.7 | 37.2 | 20.9 | – |
| COc1cc([C@]23OC[C@H](Cc4cc5c(cc42)OCO5)[C@@H]3COC(C)=O)cc(OC)c1OC | 3.89 | 0.759 | 2.34 | 0.468 | 4.27 | 2.14 | 4.27 | 2.95 | 5.01 | 4.37 | 2 | 4.57 | 1.74 | – |
| COc1cc([C@]23OC[C@H](Cc4cc5c(cc42)OCO5)[C@H]3CO)cc(OC)c1OC | 10.5 | – | 0.0437 | 7.41 | 0.219 | 0.182 | – | 0.0776 | 4.79 | – | – | 4.47 | 3.89 | – |
| COc1cc2c(c(OC)c1OC)OC[C@@H]1[C@H]2c2cc3c(cc2C[C@H]1C)OCO3 | 38 | 19.1 | 31.6 | 11.5 | > 75.9 | 33.1 | 37.2 | 30.2 | > 75.9 | > 75.9 | 12.3 | > 75.9 | 20.9 | – |
| COc1cc([C@@H]2c3cc4c(cc3[C@@H]3OC[C@H]2[C@@H]3CO)OCO4)cc(OC)c1OC | 23.4 | – | 29.5 | 3.89 | 19.1 | 14.5 | – | 26.9 | 31.6 | – | – | 39.8 | 15.5 | – |
| COc1cc([C@]23OC[C@H](Cc4cc5c(cc42)OCO5)[C@H]3COC(C)=O)cc(OC)c1OC | 12.3 | – | 13.8 | 1.86 | 25.1 | – | – | 10 | 25.7 | – | – | – | 19.1 | – |
